Source: ChEMBL document CHEMBL1938268, “Synthesis, characterization and in vitro biological evaluation of some novel diarylsulfonylureas as potential cytotoxic and antimicrobial agents” (Bioorg Med Chem Lett, 2012)
≈ marks a conversion by molar mass, not a printed value.

What was measured:
Aspergillus oryzae = assay: Antifungal activity against Aspergillus oryzae NCIM 643 after 48 hrs by agar well diffusion assay; format: functional; settings: NCIM 643, 48 h
How it was run: (§1)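 Fungal spore suspensions in sterile distilled water set to final 10⁶ CFU/mL; 0.1 mL spread on Potato-Dextrose-Agar. NCCLS agar well diffusion with NCIM standard strains: 6 mm wells given 0.1 mL compound diluted in 1% DMSO, final 16 to 512 µg/mL. Triplicate plates held 48 h at 28 0.2 °C. MIC is lowest concentration fully inhibiting growth.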

Klebsiella pneumoniae = assay: Antibacterial activity against Klebsiella pneumoniae NCIM 5082 after 24 hrs by agar well diffusion assay; format: functional; settings: NCIM 5082, 24 h
How it was run: (§2)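 Agar well diffusion per NCCLS; NCIM standard strains. Nutrient agar seeded with 0.1 mL bacterial suspension in sterile 0.85% saline at 10⁵ CFU/mL. Plates in triplicate, 37 0.5 °C, 24 h. MIC taken as lowest concentration giving complete growth inhibition.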

Bacillus pumilus = assay: Antibacterial activity against Bacillus pumilus NCIM 2327 after 24 hrs by agar well diffusion assay; settings: NCIM 2327, 24 h
Proteus vulgaris = assay: Antibacterial activity against Proteus vulgaris NCIM 2813 after 24 hrs by agar well diffusion assay; format: functional; settings: NCIM 2813, 24 h; how it was run: as §2
Candida albicans = assay: Antifungal activity against Candida albicans NCIM 3102 after 48 hrs by agar well diffusion assay; format: functional; settings: NCIM 3102, 48 h; how it was run: as §1
Escherichia coli = assay: Antibacterial activity against Escherichia coli NCIM 2065 after 24 hrs by agar well diffusion assay; format: functional; settings: NCIM 2065, 24 h; how it was run: as §2
Micrococcus luteus = assay: Antibacterial activity against Micrococcus luteus NCIM 2155 after 24 hrs by agar well diffusion assay; format: functional; settings: NCIM 2155, 24 h; how it was run: as §2
[1] = Toxicity against Brine shrimp nauplii after 24 hrs; format: organism-based; settings: artemia salina, in vivo; read-out: ED50
How it was run: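 Artemia salina nauplii hatched 38 h in sterile brine (sea salt 38 g/L, pH 8.5) under aeration; 10 nauplii per vial exposed to graded compound concentrations in 5 mL final volume, 37 °C, 24 h under incandescent light. Survivors counted; percent lethality versus vehicle-treated controls; ED50 from probit analysis; podophyllotoxin positive control.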

Staphylococcus aureus = assay: Antibacterial activity against Staphylococcus aureus NCIM 2079 after 24 hrs by agar well diffusion assay; format: functional; settings: NCIM 2079, 24 h; how it was run: as §2
Aspergillus niger = assay: Antifungal activity against Aspergillus niger NCIM 548 after 48 hrs by agar well diffusion assay; format: functional; settings: NCIM 548, 48 h; how it was run: as §1
Penicillium chrysogenum = assay: Antifungal activity against Penicillium chrysogenum NCIM 738 after 48 hrs by agar well diffusion assay; format: functional; settings: NCIM 738, 48 h; how it was run: as §1
Pseudomonas aeruginosa = assay: Antibacterial activity against Pseudomonas aeruginosa NCIM 2036 after 24 hrs by agar well diffusion assay; format: functional; settings: NCIM 2036, 24 h; how it was run: as §2
Bacillus subtilis = assay: Antibacterial activity against Bacillus subtilis NCIM 2063 after 24 hrs by agar well diffusion assay; format: functional; settings: NCIM 2063, 24 h; how it was run: as §2

| Compound | MIC (Aspergillus oryzae) [µg/mL] | MIC (Klebsiella pneumoniae) [µg/mL] | MIC (Bacillus pumilus) [µg/mL] | MIC (Proteus vulgaris) [µg/mL] | MIC (Candida albicans) [µg/mL] | MIC (Escherichia coli) [µg/mL] | MIC (Micrococcus luteus) [µg/mL] | LC50 at 24 h [1] [µg/mL] | MIC (Staphylococcus aureus) [µg/mL] | MIC (Aspergillus niger) [µg/mL] | MIC (Penicillium chrysogenum) [µg/mL] | MIC (Pseudomonas aeruginosa) [µg/mL] | MIC (Bacillus subtilis) [µg/mL] |
| --- | --- | --- | --- | --- | --- | --- | --- | --- | --- | --- | --- | --- | --- |
| Cc1ccc(S(=O)(=O)NC(=O)Nc2ccccc2C(=O)/C=C/c2ccc(Cl)cc2)cc1 | 64 (≈ 141 µM) | 64 (≈ 141 µM) | 32 (≈ 70.3 µM) | 64 (≈ 141 µM) | 64 (≈ 141 µM) | 32 (≈ 70.3 µM) | 64 (≈ 141 µM) | 6.92 (≈ 15.2 µM) | 32 (≈ 70.3 µM) | 64 (≈ 141 µM) | 64 (≈ 141 µM) | 32 (≈ 70.3 µM) | 32 (≈ 70.3 µM) |
| Cc1ccc(S(=O)(=O)NC(=O)Nc2ccccc2C(=O)/C=C/c2ccc(Cl)cc2Cl)cc1 | 64 (≈ 131 µM) | 64 (≈ 131 µM) | 32 (≈ 65.4 µM) | 64 (≈ 131 µM) | 64 (≈ 131 µM) | 32 (≈ 65.4 µM) | 64 (≈ 131 µM) | 8.34 (≈ 17 µM) | 32 (≈ 65.4 µM) | 64 (≈ 131 µM) | 64 (≈ 131 µM) | 16 (≈ 32.7 µM) | 16 (≈ 32.7 µM) |
| Cc1ccc(S(=O)(=O)NC(=O)Nc2ccccc2C(=O)/C=C/c2cccc(Br)c2)cc1 | 128 (≈ 256 µM) | 128 (≈ 256 µM) | 16 (≈ 32 µM) | 16 (≈ 32 µM) | 128 (≈ 256 µM) | 16 (≈ 32 µM) | 16 (≈ 32 µM) | 4.02 (≈ 8.05 µM) | 64 (≈ 128 µM) | 64 (≈ 128 µM) | 128 (≈ 256 µM) | 32 (≈ 64.1 µM) | 16 (≈ 32 µM) |
| C=CCOc1ccc(/C=C/C(=O)c2ccccc2NC(=O)NS(=O)(=O)c2ccc(C)cc2)cc1 | 16 (≈ 33.6 µM) | 16 (≈ 33.6 µM) | 16 (≈ 33.6 µM) | 16 (≈ 33.6 µM) | 16 (≈ 33.6 µM) | 32 (≈ 67.1 µM) | 32 (≈ 67.1 µM) | 6.11 (≈ 12.8 µM) | 16 (≈ 33.6 µM) | 16 (≈ 33.6 µM) | 16 (≈ 33.6 µM) | 16 (≈ 33.6 µM) | 32 (≈ 67.1 µM) |
| Cc1ccc(S(=O)(=O)NC(=O)Nc2ccccc2C(=O)/C=C/C=C/c2ccccc2)cc1 | 256 (≈ 573 µM) | 256 (≈ 573 µM) | 128 (≈ 287 µM) | 256 (≈ 573 µM) | 256 (≈ 573 µM) | 128 (≈ 287 µM) | 256 (≈ 573 µM) | 18.2 (≈ 40.8 µM) | 128 (≈ 287 µM) | 256 (≈ 573 µM) | 256 (≈ 573 µM) | 128 (≈ 287 µM) | 128 (≈ 287 µM) |
| Cc1ccc(S(=O)(=O)NC(=O)Nc2ccccc2C(=O)/C=C/c2ccc[nH]2)cc1 | 256 (≈ 625 µM) | 256 (≈ 625 µM) | 128 (≈ 313 µM) | 256 (≈ 625 µM) | 256 (≈ 625 µM) | 128 (≈ 313 µM) | 256 (≈ 625 µM) | 32.1 (≈ 78.4 µM) | 128 (≈ 313 µM) | 256 (≈ 625 µM) | 256 (≈ 625 µM) | 256 (≈ 625 µM) | 256 (≈ 625 µM) |
| Cc1ccc(S(=O)(=O)NC(=O)Nc2ccccc2C(=O)/C=C/c2cccnc2)cc1 | 128 (≈ 304 µM) | 128 (≈ 304 µM) | 128 (≈ 304 µM) | 128 (≈ 304 µM) | 128 (≈ 304 µM) | 128 (≈ 304 µM) | 128 (≈ 304 µM) | 14.1 (≈ 33.4 µM) | 128 (≈ 304 µM) | 128 (≈ 304 µM) | 128 (≈ 304 µM) | 128 (≈ 304 µM) | 128 (≈ 304 µM) |
| Cc1ccc(S(=O)(=O)NC(=O)Nc2ccccc2C(=O)/C=C/c2ccncc2)cc1 | 64 (≈ 152 µM) | 64 (≈ 152 µM) | 64 (≈ 152 µM) | 64 (≈ 152 µM) | 64 (≈ 152 µM) | 64 (≈ 152 µM) | 64 (≈ 152 µM) | 16.8 (≈ 39.9 µM) | 64 (≈ 152 µM) | 64 (≈ 152 µM) | 64 (≈ 152 µM) | 128 (≈ 304 µM) | 128 (≈ 304 µM) |
| Cc1ccc(S(=O)(=O)NC(=O)Nc2ccccc2C(=O)/C=C/c2c3ccccc3cc3ccccc23)cc1 | 512 (≈ 983 µM) | 512 (≈ 983 µM) | 512 (≈ 983 µM) | 512 (≈ 983 µM) | 512 (≈ 983 µM) | 512 (≈ 983 µM) | 512 (≈ 983 µM) | 44.3 (≈ 85.1 µM) | 512 (≈ 983 µM) | 512 (≈ 983 µM) | 512 (≈ 983 µM) | 512 (≈ 983 µM) | 512 (≈ 983 µM) |
